Laboratory results reported in ChEMBL document CHEMBL1124233, “Clofazimine analogues active against a clofazimine-resistant organism” (J Med Chem, 1988).

Tests used:
Type in all cases: functional, organism-based
[1] = test system: Mycolicibacterium smegmatis; experiment: 100% inhibition of growth of clofazimine resistant Mycobacterium smegmatis 607 strain in vitro
Summary of the method: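 Strain: 20× step-up clofazimine-resistant mutant of M. smegmatis ATCC607. 10^5 viable cells inoculated into modified Kirchner's medium with 0.5% Tween 80. Drugs were added in DMSO (2% final in all tubes). Roller tubes were incubated at 37 °C for 72 h. Growth was read as optical transmission in a spectrophotometer.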

[2] = test system: Mycolicibacterium smegmatis; experiment: Concentration for 100% inhibition of growth of dapsone sensitive Mycobacterium smegmatis 607 strain in vitro
Summary of the method: (§1)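 M. smegmatis ATCC607-derived strains (one of three used, including a dapsone-sensitive one) were grown in modified Kirchner's medium with 0.5% Tween 80, inoculated with 10^5 viable cells. Drugs were added in DMSO (2% final). Roller tubes were incubated at 37 °C for 72 h. Growth was read as spectrophotometric transmission.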

[3] = test system: Mycolicibacterium smegmatis; experiment: 100% inhibition of growth of rifampicin resistant Mycobacterium smegmatis 607 strain in vitro; summary of the method: as §1

| Compound | Concentration [1] | Concentration [2] | Concentration [3] |
| --- | --- | --- | --- |
| c1ccc(Nc2cc3nc4ccccc4n(-c4ccccc4)c-3c/c2=N\C2CCCC2)cc1 | 100 µg/mL | 3 µg/mL | 3 µg/mL |
| CNCCC/N=c1\cc2n(-c3ccc(Cl)cc3)c3ccccc3nc-2cc1Nc1ccc(Cl)cc1 | 0.6 µg/mL | 0.2 µg/mL | 0.3 µg/mL |
| CCCC/N=c1\cc2n(-c3ccccc3)c3ccc(Cl)cc3nc-2cc1Nc1ccccc1 | 100 µg/mL | 2 µg/mL | 3 µg/mL |
| CCN(CC)CC/N=c1\cc2n(-c3ccc(C)cc3)c3ccccc3nc-2cc1Nc1ccc(C)cc1 | 3 µg/mL | 0.5 µg/mL | 0.5 µg/mL |
| Cc1ccc(Nc2cc3nc4ccccc4n(-c4ccc(C)cc4)c-3c/c2=N\CCO)cc1 | 12 µg/mL | 4 µg/mL | 8 µg/mL |
| CC1CCCCN1CCC/N=c1\cc2n(-c3ccc(Cl)cc3)c3ccccc3nc-2cc1Nc1ccc(Cl)cc1 (centres undefined) | 2 µg/mL | 0.2 µg/mL | 0.2 µg/mL |
| Clc1ccc(Nc2cc3nc4ccccc4n(-c4ccc(Cl)cc4)c-3c/c2=N\CCN2CCNCC2)cc1 | 0.8 µg/mL | 0.2 µg/mL | 0.2 µg/mL |
| CC1CCC(/N=c2\cc3n(-c4ccccc4)c4ccccc4nc-3cc2Nc2ccccc2)CC1 (centres undefined) | 100 µg/mL | 6 µg/mL | 8 µg/mL |
| CCN(CC)CC/N=c1\cc2n(-c3ccccc3)c3ccc(Cl)cc3nc-2cc1Nc1ccccc1 | 30 µg/mL | 1 µg/mL | 2 µg/mL |
| CCC/N=c1\cc2n(-c3ccccc3)c3ccccc3nc-2cc1Nc1ccccc1 | 20 µg/mL | 2 µg/mL | 3 µg/mL |
| CC(C)C/N=c1\cc2n(-c3ccc(Cl)cc3)c3ccccc3nc-2cc1Nc1ccc(Cl)cc1 | 100 µg/mL | 4 µg/mL | 4 µg/mL |
| CCCNCCC/N=c1\cc2n(-c3ccc(Cl)cc3)c3ccccc3nc-2cc1Nc1ccc(Cl)cc1 | 2 µg/mL | 0.2 µg/mL | 0.2 µg/mL |
| CC(C)/N=c1\cc2n(-c3ccc(Cl)cc3)c3ccccc3nc-2cc1Nc1ccc(Cl)cc1 | 30 µg/mL | 1.5 µg/mL | 0.5 µg/mL |
| OCCNCC/N=c1\cc2n(-c3ccc(Cl)cc3)c3ccccc3nc-2cc1Nc1ccc(Cl)cc1 | 20 µg/mL | 8 µg/mL | 8 µg/mL |
| CC(C)CC/N=c1\cc2n(-c3ccccc3)c3ccc(Cl)cc3nc-2cc1Nc1ccccc1 | 100 µg/mL | 3 µg/mL | 3 µg/mL |
| CC/N=c1\cc2n(-c3ccc(Cl)cc3)c3ccccc3nc-2cc1Nc1ccc(Cl)cc1 | 100 µg/mL | 2 µg/mL | 2 µg/mL |
| Clc1ccc(Nc2cc3nc4ccccc4n(-c4ccc(Cl)cc4)c-3c/c2=N\CCN2CCCCC2)cc1 | 10 µg/mL | 0.4 µg/mL | 0.5 µg/mL |
| CCC/N=c1\cc2n(-c3ccc(Cl)cc3)c3ccccc3nc-2cc1Nc1ccc(Cl)cc1 | 100 µg/mL | 3 µg/mL | 3 µg/mL |
| CCOc1ccc(Nc2cc3nc4ccccc4n(-c4ccc(OCC)cc4)c-3c/c2=N\CC(C)C)cc1 | 100 µg/mL | 4 µg/mL | 4 µg/mL |
| CN1CCN(CCC/N=c2\cc3n(-c4ccccc4)c4ccccc4nc-3cc2Nc2ccccc2)CC1 | 1 µg/mL | 0.5 µg/mL | 0.5 µg/mL |
| c1ccc(Nc2cc3nc4ccccc4n(-c4ccccc4)c-3c/c2=N\C2CCCCCC2)cc1 | 20 µg/mL | 2 µg/mL | 2 µg/mL |
| c1ccc(Nc2cc3nc4ccccc4n(-c4ccccc4)c-3c/c2=N\CC2CCCCC2)cc1 | 100 µg/mL | 2 µg/mL | 2 µg/mL |

| Compound | Concentration [1] | Concentration [2] | Concentration [3] |
| --- | --- | --- | --- |
| Clc1ccc(Nc2cc3nc4ccccc4n(-c4ccc(Cl)cc4)c-3c/c2=N\C2CCCCC2)cc1 | 20 µg/mL | 2 µg/mL | 1 µg/mL |
| Cc1ccc(Nc2cc3nc4ccccc4n(-c4ccc(C)cc4)c-3c/c2=N\CCCNC2CCCCC2)cc1 | 0.5 µg/mL | 0.2 µg/mL | 0.2 µg/mL |
| CC(C/N=c1\cc2n(-c3ccccc3)c3ccccc3nc-2cc1Nc1ccccc1)N(C)C (centres undefined) | 4 µg/mL | 0.8 µg/mL | 1 µg/mL |
| NCCCCC/N=c1\cc2n(-c3ccc(Cl)cc3)c3ccccc3nc-2cc1Nc1ccc(Cl)cc1 | 0.5 µg/mL | 0.2 µg/mL | 0.3 µg/mL |
| OCC/N=c1\cc2n(-c3ccccc3)c3ccccc3nc-2cc1Nc1ccccc1 | 20 µg/mL | 3 µg/mL | 5 µg/mL |
| OCCNCC/N=c1\cc2n(-c3ccccc3)c3ccc(Cl)cc3nc-2cc1Nc1ccccc1 | 20 µg/mL | 5 µg/mL | 10 µg/mL |
| O=C1CCCN1CC/N=c1\cc2n(-c3ccc(Cl)cc3)c3ccccc3nc-2cc1Nc1ccc(Cl)cc1 | 20 µg/mL | 1 µg/mL | 1.6 µg/mL |
| CC(C)CC/N=c1\cc2n(-c3ccc(Cl)cc3)c3ccccc3nc-2cc1Nc1ccc(Cl)cc1 | 80 µg/mL | 2 µg/mL | 3 µg/mL |
| O=C1CCCN1CCC/N=c1\cc2n(-c3ccc(Cl)cc3)c3ccccc3nc-2cc1Nc1ccc(Cl)cc1 | 20 µg/mL | 2 µg/mL | 2 µg/mL |
| Clc1ccc2c(c1)nc1cc(Nc3ccccc3)/c(=N/CC3CCNCC3)cc-1n2-c1ccccc1 | 1 µg/mL | 0.2 µg/mL | 0.4 µg/mL |
| c1ccc(Nc2cc3nc4ccccc4n(-c4ccccc4)c-3c/c2=N\CC2CCNCC2)cc1 | 0.6 µg/mL | 0.3 µg/mL | 0.3 µg/mL |
| CCN1CCCC1C/N=c1\cc2n(-c3ccc(Cl)cc3)c3ccccc3nc-2cc1Nc1ccc(Cl)cc1 (centres undefined) | 10 µg/mL | 1 µg/mL | 1 µg/mL |
| Clc1ccc(Nc2cc3nc4ccccc4n(-c4ccc(Cl)cc4)c-3c/c2=N\C2CCCCCC2)cc1 | 50 µg/mL | 2 µg/mL | 3 µg/mL |
| N=c1cc2n(-c3ccccc3)c3ccccc3nc-2cc1Nc1ccccc1 | 12 µg/mL | 3 µg/mL | 8 µg/mL |
| OCCCN1CCN(CCC/N=c2\cc3n(-c4ccc(Cl)cc4)c4ccccc4nc-3cc2Nc2ccc(Cl)cc2)CC1 | 2 µg/mL | 0.6 µg/mL | 0.5 µg/mL |
| CC/N=c1\cc2n(-c3ccccc3)c3ccccc3nc-2cc1Nc1ccccc1 | 20 µg/mL | 3 µg/mL | 3 µg/mL |
| CC(C)CC/N=c1\cc2n(-c3ccccc3)c3ccccc3nc-2cc1Nc1ccccc1 | 20 µg/mL | 2 µg/mL | 2 µg/mL |
| NCCCC/N=c1\cc2n(-c3ccc(Cl)cc3)c3ccccc3nc-2cc1Nc1ccc(Cl)cc1 | 0.5 µg/mL | 0.2 µg/mL | 0.3 µg/mL |
| NCCC/N=c1\cc2n(-c3ccc(Cl)cc3)c3ccccc3nc-2cc1Nc1ccc(Cl)cc1 | 1 µg/mL | 0.3 µg/mL | 0.4 µg/mL |
| OCCN(CCO)CCC/N=c1\cc2n(-c3ccc(Cl)cc3)c3ccccc3nc-2cc1Nc1ccc(Cl)cc1 | 3 µg/mL | 0.6 µg/mL | 1 µg/mL |
| c1ccc(Nc2cc3nc4ccccc4n(-c4ccccc4)c-3c/c2=N\C2CCCCC2)cc1 | 10 µg/mL | 3 µg/mL | 2 µg/mL |
